# In the EternaBench riboswitch data:
# System: MS2 coat protein
# Assay: apparent Kd, MS2 coat protein; higher = weaker binding; RNA-MaP array
# How it was run: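 Designs measured on fewer than 10 clusters were excluded from the data. The rest were RNAs transcribed from sequenced DNA templates on an Illumina sequencing chip and incubated at room temperature, with or without input ligand, with fluorescently labeled MS2 coat protein at 1.5 nM to 3 μM for 0.8–1.5 h at the lowest to 10–20 min at the highest concentrations. Apparent Kd is the median of the per-cluster binding-curve fits.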
# [1] = designed as: ON switch for flavin mononucleotide, no ligand
# [2] = ligand present: flavin mononucleotide, designed as: ON switch for flavin mononucleotide
# [3] = designed as: ON switch for tryptophan, no ligand
# [4] = ligand present: tryptophan, designed as: ON switch for tryptophan
# [5] = designed as: OFF switch for flavin mononucleotide, no ligand
# [6] = ligand present: flavin mononucleotide, designed as: OFF switch for flavin mononucleotide
# [7] = designed as: ON switch for theophylline, no ligand
# [8] = ligand present: theophylline, designed as: ON switch for theophylline
Sequence,apparent Kd [1],apparent Kd [2],apparent Kd [5],apparent Kd [6],other results
UAACAUUGCUAGAAGGGCGGUCAUCAGAUGGCCGCAGGAUAUAGACAUGAGGAUCACCCAUGUGAAGGGCAGGUUGUUCUAGUU,18.1 nM,22.5 nM,,,
GCGACACUCACGGCCGCCACUGAUUAGCCCAGUAUGGAGCCCACACAUGAGGAUCACCCAUGUCACAGGACCGGGUGGGUCUAUU,,,,,apparent Kd [3]: 25.8 nM; apparent Kd [4]: 26.8 nM
CGUGAUCGCAGAAAGGAUAUUUGGCCUGUAACAUGAGGAUCACCCAUGUUCAAAUGUGACUUACUAAAGAAGGUUCGAAGAUCCAA,7.23 nM,7.11 nM,,,
GGAUCGCUCUACAUGAGGAUCACCCAUGUGACUGAGCUAGAUAGAAGGAGAUGGCGAAAUACUUUCUAGGAUAUAUUGUAGCUA,,,8.05 nM,8.08 nM,
CAUCAGGGAUCAGGAUAUACAAUGGGUACAUGAGGAUCACCCAUGUAGACGCCAACACUGUCAUUGUAGAAGGGAUUGAGCGAA,55.1 nM,29.8 nM,,,
UUACACAUGAGGAUCACCCAUGUCUGGGAGCGAGGACCGGUACGGCCGCCACUCGAAUUGUCAGGGCUAUGCCGGACGAUGCAUC,,,,,apparent Kd [3]: 17.1 nM; apparent Kd [4]: 21.1 nM
ACCAGGCAAGGAUAUGGUUCUGUAAACAUGAGGAUCACCCAUGUAUUUAAUUCAUGUUGGCCAGAAGGUGCUUUCG,,,14.8 nM,13.3 nM,
UAUUAGUUAGAGAAGGUCCUUAGGCCGCGUAAGGAAGGAUAUCUGCAUCACGGGCCUCUGGCAACAUGAGGAUCACCCAUGUGG,,,96.8 nM,156 nM,
AGGAAAGAAGAAGGAUAUCAGUUACGGACAUGAGGAUCACCCAUGUACGUAGGGUGAACCCUGAUUGAGAAGGUCUGUGUUUUA,23.1 nM,13.4 nM,,,
GGACAAGAAGAGAAGGGCUUACCAAACCUCAACAUGAGGAUCACCCAUGUCAAAGUGGAAGCAUAGCAGGAUAUCUAACAGCGC,,,8.09 nM,7.72 nM,
UUCAUUUUCUAGGAUAUGUACCAGAAAAUAGUUACAGAAGGAGAGACAUGAGGAUCACCCAUGUUGGCAACAGC,,,10.7 nM,11.6 nM,
CGAACUAGCUAGAAGGAACAGGCGACUAAAGUGUUAGGAUAUAGGCGUAUGUGCAGACAUGAGGAUCACCCAUGUGUCGAAUUU,,,17.8 nM,14.7 nM,
AAUUGUGCAGGAUAUUCACAGGUGAACAUGAGGAUCACCCAUGUAGCAUGAGGUGUAAUCGAAGAAGGGCAGGUCC,,,109 nM,72.8 nM,
CCGAUAAUCAAACAUGAGGAUCACCCAUGUUCUGGACGGUUCGAGGAUAUGGCACAAGGUAUCUUCCAGAAGGCGAGCCGGUGA,8.04 nM,5.98 nM,,,
GGAAAACACAAGAAGGCGUCGGACUGGGCGAGACGAGGAUAUUGUAGCUCUAAUCGUGGACAGACAUGAGGAUCACCCAUGUCG,7.93 nM,6.18 nM,,,
AAUCAACUUAGAGGAUAUAAGCUUAAAAUAGGGUUAGAAGGCUAUGGUACUAAUGAUCCGUCAACAUGAGGAUCACCCAUGUAG,,,45 nM,37.2 nM,
UCGGUGUAAGAGAAGGAAGUGUUCGCAGGCCAAGGCUCAUUGGCUACAUGAGGAUCACCCAUGUCUUAGGAUAUCUGCGCUCCG,45.6 nM,16.7 nM,,,
GUUUUGCGAAUAGGAUAUAGUAAUGAUUCAGGAAGCCUGAACAUGAGGAUCACCCAUGUGCCAUCCUAGAAGGAUUCGCACGUG,359 nM,186 nM,,,
UCUCUUAAAGCAGGAUAUGAAAUCCACCAGGAAUCAGAAGGGCUCAACGUUACAUGAGGAUCACCCAUGUCCCUUAUGACAAUA,,,7.83 nM,9.35 nM,
UCCAUACGGUAGGAUAUAUGUACCCAGAAGGGCAUAGAAGGACCCACAUGAGGAUCACCCAUGUUCCUUUGGUG,,,24.4 nM,30.5 nM,
UCUCAUAUGGAAGGAUAUCAUACCUUGUCGAGAUGAGAAGGUCCGUAUGGACAUAACAUGAGGAUCACCCAUGUUUCUUGUGUU,188 nM,128 nM,,,
UGAUCUGGCGGAGGAUAUAUGCCAGUAAAACUGAUAGAAGGCCGUGAUAUAACAUGAGGAUCACCCAUGUGAGCUCCUUAGCGA,,,20.5 nM,18.1 nM,
AUAGAGGAUAAAGGAUAUGAGGUGAACAUCGAUUCAGAAGGUUAUCAGGAUACAUGAGGAUCACCCAUGUUUCCUUUGCUGUUG,38.5 nM,22.9 nM,,,
CCUUUAGAUGUGAGGAUAUGUACUUGACUUUCAUGACAGAAGGCACAUGAGGAUCACCCAUGUAGUGUCAUUGG,,,10.4 nM,36.4 nM,
UCACUGUUAGGAUAUCUCAUAGCAGUAGGUCAGCUAUUUUGAGAGAAGGAACAUGAGGAUCACCCAUGUAAAUA,,,19.6 nM,84.7 nM,
UUACUACAUGAGGAUCACCCAUGUGAAAAUUAAACGAAAAGUUAGGAUAUGAAUGGAAAUGCACCUCAGAAGGAACGCGACAAG,18.4 nM,16.9 nM,,,
UCAUUGAGAGUCAUCCAGCGUUAAUGGGAUACCAGAGUUCUUUUACUCCCUUGGCAGCCCGGAACAUGAGGAUCACCCAUGUCUG,,,,,"apparent Kd (designed as: OFF switch for theophylline, no ligand): 34.9 nM; apparent Kd (ligand present: theophylline, designed as: OFF switch for theophylline): 80.8 nM"

Sequence,apparent Kd [1],apparent Kd [2],apparent Kd [5],apparent Kd [6],other results
UAUACUACUGAGGAUAUCCAAUCCCAGAAACAAGGAGAAGGCAGUACAUGAGGAUCACCCAUGUUCCUCGACAU,,,43.1 nM,127 nM,
ACAUGAGGAUCACCCAUGUAAACAAGGUUGGAGACCCGCAAUGAGGAUAUCAUAAAGAAACCCAAUGAGAAGGCAUGAUCACAA,22.3 nM,17.2 nM,,,
UCCGGCGUUGACUAGGAUAUACGGAGGGUAACAUGAGGAUCACCCAUGUAAAGAACUAAAACAGCGUAGAAGGAGUCCAAAGCGAC,28 nM,19.1 nM,,,
AGAUUUGCAGGAUAUACCGGUACAAACAUGAGGAUCACCCAUGUAACGCAUGGUCAGUGAGUAGAAGGGCACGUAG,,,31.4 nM,24 nM,
GCUAAUCCAGGAGGAUAUAGGUUCUUUUCUACACAUGAGGAUCACCCAUGUGCAUCCCGGCGUACCUAGAAGGCCUGUCUAAAA,25.9 nM,15.5 nM,,,
AACAGACGAGACGAUACCAGUCUCUUAGCGCACAUGAGGAUCACCCAUGUUGGCAAGCUCGACCCUUGGCAGCGUACCUUUGAUC,,,,,apparent Kd [7]: 24.4 nM; apparent Kd [8]: 14 nM
UAGUAGUAAGGAUAUGCGGCACCGACGCCUCCGAACCGCGGGCAGAAGGUACAUGAGGAUCACCCAUGUGGGUA,,,169 nM,116 nM,
GCAGGACAUGAGGAUCACCCAUGUGAUACUAUGACAGGAUAUGAUUGAAAACUUACUAGAACAGAAGGGUCGUGUA,94.3 nM,34.5 nM,,,
AGAACCCAGUAAGGAUAUGAUGAGUCUAUACAACAUGAGGAUCACCCAUGUCCGAGGAAACUAGAUCAGAAGGUACAAGAAAAG,73.8 nM,17.6 nM,,,
AGGAAUGUCACGGCCGCCACUGACGCUAAAAUGGGCUCGAGCCGACAUGAGGAUCACCCAUGUUCCAGGACCGGGUGAAUCCUGG,,,,,apparent Kd [3]: 174 nM; apparent Kd [4]: 123 nM
AUGAGAUGAGGAUAUACUGGGUCCGCAUUAGAAACUUAUCAACAUGAGGAUCACCCAUGUAGAAGGCAUGUGAG,,,25.4 nM,83.2 nM,
CGCCCUAAAGAUAAGGAUAUUCAGUUAGUAACAUGAGGAUCACCCAUGUGCACAUUUCACUUGAUGAAGAAGGUAUCUGGAACAUU,8.27 nM,6.1 nM,,,
CUCGUGUUAGGAUAUGACGUCCCGCGCUCCGUUAACUAAUUUCAGAAGGAACAUGAGGAUCACCCAUGUUGGUG,,,150 nM,59.7 nM,
CGGCAGAAAGUGAGGAUAUCGGUUGUAUGAGGAGACGAGAAGGCACAUGAGGAUCACCCAUGUUAGUAGUCCAC,,,9.54 nM,8.8 nM,
ACCUUACAUGAGGAUCACCCAUGUCGUGAUACCAGAAACCACGUAUUCCCUUGGCAGCACACCCGUGAUGAGAUUGUCGGUUUUG,,,,,apparent Kd [7]: 57.4 nM; apparent Kd [8]: 88 nM
GUGAUGCAGCAGAAGGGAUCGCUAAGGUUGUAAUCAGGAUAUGCAGUCGCUAGGGCGCCUCGACAUGAGGAUCACCCAUGUUUG,,,52.7 nM,61.7 nM,
GCGAGGAGGCAGAAGGACUAAAACACGCUACAAGUAGGAUAUGCAUCCUGCACACAUGAGGAUCACCCAUGUAGAUCCUAUCGC,,,78 nM,151 nM,
GGACGCCAUAUAGAGGAUAUUAAUGUCGACACAUGAGGAUCACCCAUGUCCCACUCGGGCGAACAUAAGAAGGCUAAUCAGACGUA,14.5 nM,10.5 nM,,,
CUUCUUCGUGCAGGAUAUAAGGGAACACGAUGACAUGAGGAUCACCCAUGUUCUAUAAGCAGGCUUUAGAAGGGCAUUUUGGAU,27.1 nM,20.1 nM,,,
AUAUAAUCAGGAUAUACAUGUUUCUUUAACACCGAGGCCGUACAUGAGGAUCACCCAUGUAGAAGGGAUUGCGG,,,6.95 nM,6.32 nM,
GGAGUUCUAGGAUAUAAUUCGUGGUACAUGAGGAUCACCCAUGUCGCUGAUGCAUCGCCUUUAGAAGGAGAGAUCU,,,9.03 nM,9.49 nM,
UGUUACAUGAGGAUCACCCAUGUCAGAUGGUCUGGCUAUUACAGAAGGAAUAAAGAACGUCGAGAUUAGGAUAUGUGUAGAUGA,40.9 nM,31.8 nM,,,
GUAACGGAAGGAUAUACGCUUUAAUGGACAGGUUCGAUGGCACAUGAGGAUCACCCAUGUAGAAGGUCCCUAAA,,,10.8 nM,13.4 nM,
AUAGUGUAAGGAUAUGUAGAGAGCUAGAAAAUACAAACAAUACAGAAGGUACAUGAGGAUCACCCAUGUGAUUG,,,14.4 nM,26.3 nM,
UGACACAUGAGGAUCACCCAUGUCGCGAAACGAGGACCGGUACGGCCGCCACUCGCACAAACUCCUCUCCAGCACCAGCUUUUAG,,,,,apparent Kd [3]: 19.4 nM; apparent Kd [4]: 15.5 nM
AACAGUAUUAUAGAUACCAGCAGGUCAUAAGACAUGAGGAUCACCCAUGUGAAUGAGGUAUGCCCUUGGCAGCUAUGAGGUCCUC,,,,,apparent Kd [7]: 173 nM; apparent Kd [8]: 128 nM
UGGCCAGAACCUUUUGUGGCCACAUGAGGAUCACCCAUGUGCGAGGAUAUCCCAUCCGGUCCGGCGGAGAAGGCGCGUAUCGGC,34.4 nM,30.1 nM,,,
